Results published in paper PMC8387982 (ACS Omega, 2021).

Experiments:
[1] = test system: K. pneumoniae ATCC 700603; assay: Checkerboard FIC with conventional antibiotics; format: cell-based, Klebsiella pneumoniae
In short: (§1)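 Checkerboard assay: test compound and antibiotic mixed at 2× their MICs, then 2-fold serial dilutions made in MHB. Equal volume of bacteria (1×10^6 CFU/mL) added and incubated 18–24 h at 37 °C. Growth read as in the MIC assay. FIC = (MIC peptide in combination/MIC peptide alone) + (MIC antibiotic in combination/MIC antibiotic alone). Interpretation: ≤0.5 synergy; 0.5–1 additive; 1.0–<4.0 indifference; ≥4 antagonism.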

P. aeruginosa ATCC 27853 = assay: Checkerboard FIC with conventional antibiotics; format: cell-based, Pseudomonas aeruginosa; conditions: in combination with rifampicin
In short: as §1

E. coli ATCC 25922 = assay: Checkerboard FIC with conventional antibiotics; format: cell-based, Escherichia coli
In short: as §1

human erythrocytes = assay: Hemolytic assay; format: cell-based; conditions: concentration causing 10% hemolysis of erythrocytes; 1 h, 37 °C
[2] = test system: bacteria (S. aureus, B. subtilis, E. coli, P. aeruginosa, K. pneumoniae); assay: Geometric mean of the peptide MICs; format: cell-based; conditions: over the five bacterial strains
In short: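 Broth microdilution: single colony grown in MHB at 37 °C for 16–24 h. Log-phase culture diluted to 1×10^6 CFU/mL and mixed with equal volumes of serially diluted test compound. […] At least three independent experiments, each with three technical replicates. Geometric mean of MICs across strains computed.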

[3] = test system: human glomerular mesangial cell (GMC) line; assay: MTT cytotoxicity assay; format: cell-based; conditions: read-out: IC50 for GMC, 12 h, peptides 1-256 μM
In short: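 MTT assay: human GMC cells seeded at 1.0×10^4 cells/well and exposed to test compound (1–256 μM) for 12 h at 37 °C, 5% CO2. Then 0.5 mg/mL MTT added for 4 h at 37 °C; formazan dissolved in DMSO and read at 570 nm. At least three independent experiments, each with three technical replicates.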

[4] = Circular dichroism, α-helical content; format: physicochemical
In short: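 CD spectra recorded at 25 °C in a 1.0 mm quartz cell over 190–260 nm (50 nm/min, 1 nm bandwidth, 1 s response). Test compound at 50 μM final in deionized water or 50% TFE. Observed ellipticity corrected for buffer and converted to mean residue ellipticity using peptide concentration, path length and residue number.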

Substance | FIC ([1]; in combination with gentamicin) | FIC ([1]; in combination with rifampicin) | FIC (P. aeruginosa ATCC 27853) | FIC (E. coli ATCC 25922; in combination with gentamicin) | FIC (E. coli ATCC 25922; in combination with rifampicin) | MHC (minimum hemolytic concentration) (human erythrocytes) | GM (geometric mean of the peptide MICs) [2] | IC50 [3] | α-helix in 50% TFE ([4]; CD, 50 μM peptide, 50% TFE, 25 °C) | α-helix in water ([4]; CD, 50 μM peptide, deionized water, 25 °C) | α-helical structure in water (CD) ([4]; water environment, result in words)
polymyxin B | 0.5 | 0.3125 | 0.3125 | 0.3125 | 0.125 | – | – | – | – | – | –
H-GLLKRIKTLL-NH2 [Anoplin] | – | – | – | – | – | >256 µM | 48.50 µM | > 256 µM | 82.64% | 14.03% | did not show a α-helical structure
